ChEMBL document CHEMBL5653608 (Br J Pharmacol, 2011)

Columns and labels:
[1] = Inhibition of EFS-induced contraction of human myometrium incubated for 60 mins; type: functional, tissue-based
How it was run: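 Human myometrial strips (donors aged 24–76) in a 15 mL Krebs bath at 37°C, under EFS at 15 V, 1.5 ms pulses, 10 s every 100 s, at a submaximal 15 Hz. Antagonist (10 or 100 nM) or vehicle was equilibrated for 60 min. Cumulative butaprost (0.1 nM–10 µM) or PGE2 (0.1 nM–3 µM) was given for at least five EFS responses per concentration. pKB was calculated from same-donor concentration ratios.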

[2] = Induction of relaxation in nifedipine-induced carbachol pre-contracted rings of Beagle dog bronchioles incubated for 1 hr relative to control; type: functional, Canis lupus familiaris, Bronchiole; parameters: scale not given: the % may be the effect or the level left
How it was run: (§1)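 Beagle bronchiole rings held at 1 g tension in Krebs at 37°C (with propranolol and phentolamine), primed with 80 mM KCl. Rings were precontracted with 1 µM carbachol, then antagonist (3–100 nM) or vehicle was equilibrated for 1 h. Cumulative PGE2 relaxation curves followed, with final 10 µM nifedipine defining maximal relaxation. KB by the Lew and Angus method.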

[3] = Induction of relaxation in nifedipine-induced carbachol pre-contracted rings of Beagle dog bronchioles incubated for 1 hr; type: functional, tissue-based, Canis lupus familiaris, Bronchiole; how it was run: as §1
[4] = Induction of relaxation in forskolin-induced carbachol pre-contracted C57BL/6 mouse trachea incubated for 30 mins; type: functional, tissue-based
How it was run: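 Male C57BL/6 tracheal rings at 0.35 g tension in Krebs (95% O2/5% CO2, 37°C). Rings were precontracted with 10 µM carbachol before cumulative half-log PGE2 (0.1 nM–30 µM). Curves were repeated in the same ring after 30 min with 3 nM antagonist or DMSO, and 10 µM forskolin set maximal relaxation. pKB = log(CR−1) − log[B].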

[5] = Induction of relaxation in […] C57BL/6 mouse trachea at 0.1 to 30 uM incubated for 30 mins relative to control (reference value: 21.6 +/- 8.8%); type: functional; parameters: scale not given: the % may be the effect or the level left; details: dose 0.1-30 µM, 0.5 h

## CCCCC[C@H](O)/C=C/[C@H]1[C@H](O)CC(=O)[C@@H]1C/C=C\CCCC(=O)O [DINOPROSTONE]
[1]
  IC50: 17.3 nM
[2]
  Activity: 82%
[3]
  EC50: 90 nM
[4]
  EC50: 133 nM
[5]
  Activity: 65.4%
